# Assay results from different studies.
# Compare with care: the assays were run in different laboratories.
# PTGS1: Prostaglandin G/H synthase 1 (PTGS1, Ovis aries, UniProt P05979)
# rep main protease: Replicase polyprotein 1ab, main protease (rep, Porcine epidemic diarrhea virus, UniProt P0C6Y4)
# IPMK: Inositol polyphosphate multikinase (IPMK, Homo sapiens, UniProt Q8NFU5)
SMILES,target,observed,mode,method,IC50 [µM]
COc1cc(C=NNC(=O)c2cc(-c3ccccc3)n(-c3ccc(S(N)(=O)=O)cc3)n2)cc(OC)c1OC,PTGS1,enzyme activity,inhibitor,,7.21
CN(C)c1ccc(C(=O)NCc2cc(O)c(O)c(Br)c2)cc1,rep main protease,enzyme activity,inhibitor,FRET,7.61
CN1CCC(CNc2ccc3ncc(-c4cccc(OC(F)(F)F)c4)n3n2)CC1,"D(1A) dopamine receptor (DRD1, Homo sapiens, UniProt P21728)",cAMP,antagonist,,6.66
COCCNc1nc(NCc2cccc(-c3ccc(OC)cc3)c2)nc2[nH]cnc12,IPMK,enzyme activity,inhibitor,,38
C=C1CC/C=C(\C)CC[C@@H]2[C@@H]1CC2(C)C,"Transient receptor potential cation channel subfamily V member 1, non-phosphorylated (TRPV1, Homo sapiens, UniProt Q8NER1)",ion current,,patch clamp,0.587
NS(=O)(=O)c1ccc(-n2nc(C(=O)NN3C(=O)CCC3=O)cc2-c2ccccc2)cc1,PTGS1,enzyme activity,inhibitor,,7.57
CC(=O)Oc1cccc(C(=O)NCc2cc(O)c(O)c(Br)c2)c1C,rep main protease,enzyme activity,inhibitor,FRET,7.35
COc1cccc(CNc2nc(NC3CCN(C(=O)c4ccccc4)CC3)c3nc[nH]c3n2)c1,IPMK,enzyme activity,inhibitor,,9
C=CC(=O)N1CCC([C@@H]2CCNc3c(C(N)=O)c(-c4ccc(Oc5ccccc5)cc4)nn32)CC1,"Dual specificity mitogen-activated protein kinase kinase 2 (MAP2K2, Homo sapiens, UniProt P36507)",enzyme activity,inhibitor,,0.133
COc1ccc(N2CCN(Cc3cn4c(-c5ccc(Br)cc5)nnc4s3)CC2)cc1,"Aifm2 (Mus musculus, UniProt Q8BUE4, L360F)",enzyme activity,inhibitor,absorbance,~0.518
Nc1nc2c(s1)C(c1ccccc1Cl)CC(=O)N2 (stereo not shown),"Aldehyde dehydrogenase, dimeric NADP-preferring (ALDH3A1, Homo sapiens, UniProt P30838)",enzyme activity,inhibitor,fluorescence,< 10
Cc1ccc(S(=O)(=O)NNc2ccc([N+](=O)[O-])cc2[N+](=O)[O-])cc1,PTGS1,enzyme activity,inhibitor,,194
O=C(Nc1ccc(-c2ccccc2)cc1)c1cnn(-c2ccc([N+](=O)[O-])cc2)c1C(F)(F)F,PTGS1,enzyme activity,inhibitor,,5.91
O=C(NCc1cc(O)c(O)c(Br)c1)c1ccc(OC(F)(F)F)cc1,"Replicase polyprotein 1ab, papain-like protease (rep, Porcine epidemic diarrhea virus, UniProt P0C6Y4)",enzyme activity,inhibitor,FRET,9.96
NS(=O)(=O)c1ccc(-n2nc(C(=O)NN3C(=O)c4ccccc4C3=O)cc2-c2ccccc2)cc1,PTGS1,enzyme activity,inhibitor,,6.72
O=C(NCc1cc(O)c(O)c(Br)c1)N1CCCC1,rep main protease,enzyme activity,inhibitor,FRET,2.88
Nc1ncnc2c1ncn2[C@@H]1C(F)=C(CO)[C@@H](O)[C@H]1O,"Adenosylhomocysteinase (AHCY, Homo sapiens, UniProt P23526)",enzyme activity,inhibitor,,0.15
CC(=NNC(=O)c1cc(-c2ccccc2)n(-c2ccc(S(N)(=O)=O)cc2)n1)c1ccc(Br)cc1,PTGS1,enzyme activity,inhibitor,,3.14
O=C(NCc1cc(O)c(O)c(Br)c1)c1nccs1,rep main protease,enzyme activity,inhibitor,FRET,2.52
